Results as given in ChEMBL document CHEMBL1777787, “Identification of 4H,6H-[2]benzoxepino[4,5-c][1,2]oxazoles as novel squalene synthase inhibitors” (Bioorg Med Chem Lett, 2011).

Assays:
Squalene synthase = target: T1, Squalene synthase (Homo sapiens, UniProt P37268); assay: Inhibition of recombinant squalene synthase assessed as conversion of trans,trans-[1-3H]farnesyl pyrophosphate to [3H]squalene after 10 mins by liquid scintillation counting
T1 sequence (P37268 whole entry): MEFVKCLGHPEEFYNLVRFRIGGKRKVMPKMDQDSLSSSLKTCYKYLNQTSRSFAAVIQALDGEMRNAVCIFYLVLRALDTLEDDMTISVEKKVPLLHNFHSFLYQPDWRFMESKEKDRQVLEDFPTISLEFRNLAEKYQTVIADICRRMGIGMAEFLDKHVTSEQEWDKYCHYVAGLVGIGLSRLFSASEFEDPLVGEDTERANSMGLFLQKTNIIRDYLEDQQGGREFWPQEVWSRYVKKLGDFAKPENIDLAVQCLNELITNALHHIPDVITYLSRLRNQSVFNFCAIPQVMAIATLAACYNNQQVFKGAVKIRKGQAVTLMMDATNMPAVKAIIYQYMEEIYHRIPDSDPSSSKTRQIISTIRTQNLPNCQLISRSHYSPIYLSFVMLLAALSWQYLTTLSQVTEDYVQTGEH
How it was run: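 Recombinant SQS in 1 mM NADPH, 5 mM DTT, 10% PBS, 10 mM sodium fluoride and 0.5 mM MgCl₂, pH 7.5. Compounds were added from DMSO at defined concentrations. The reaction was started with farnesyl pyrophosphate plus 0.2 nM trans,trans-[1-³H]-farnesyl pyrophosphate, run 10 min at 37 °C, then extracted with chloroform/methanol. IC50 values are means of three experiments.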

[1] = Stability in human liver microsomes assessed as compound remaining after 60 mins; format: ADME, Microsome; details: read-out: Stability
Mus musculus [2] = assay: In vivo inhibition of squalene synthase in NMRI mouse assessed as inhibition of hepatic [14C]cholesterol biosynthesis at 3 mg/kg, po measured after 1 hr by liquid scintillation counting
Mus musculus [3] = assay: In vivo inhibition of squalene synthase in NMRI mouse assessed as inhibition of hepatic [14C]cholesterol biosynthesis at 1 mg/kg, po measured after 1 hr by liquid scintillation counting

IC50 (Squalene synthase) [nM]	remaining at 1 h [1] [%]	SMILES	inhibition in vivo at 3 mg/kg (Mus musculus [2]) [%]	inhibition in vivo at 1 mg/kg (Mus musculus [3]) [%]
1420	–	COc1cccc([C@@H]2O[C@@H](CC(=O)O)c3noc(C(C)C)c3-c3ccc(Cl)cc32)c1OC	–	–
56	100	COc1cccc([C@H]2O[C@H](CC(=O)O)c3noc(C(C)C)c3-c3ccc(Cl)cc32)c1OC	58	–
162	–	COc1cccc([C@H]2O[C@H](CC(=O)N3CC[C@@H](O)C3)c3noc(C(C)C)c3-c3ccc(Cl)cc32)c1OC	–	–
131	91	COc1cccc([C@H]2O[C@H](CC(=O)N3CCC(CC(=O)O)CC3)c3noc(C(C)C)c3-c3ccc(Cl)cc32)c1OC	80	–
112	–	COc1cccc([C@H]2O[C@H](CC(=O)N3CCC(C(=O)O)CC3)c3noc(C(C)C)c3-c3ccc(Cl)cc32)c1OC	–	–
223	–	COc1cccc([C@H]2O[C@H](CC(=O)O)C(=O)N(CC(C)(C)CO)c3ccc(Cl)cc32)c1OC	–	–
260	37	COc1cccc([C@H]2O[C@H](CC(=O)N3CCC(CC(=O)O)CC3)C(=O)N(CC(C)(C)CO)c3ccc(Cl)cc32)c1OC	–	–
5500	–	COc1cccc(C2OC(CC(=O)O)c3noc(C(C)C)c3-c3ccc(Cl)cc32)c1OC (single isomer, unassigned; enantiomer 2)	–	–
169	64	COc1cccc(C2OC(CC(=O)O)c3noc(C(C)C)c3-c3ccc(Cl)cc32)c1OC (single isomer, unassigned; enantiomer 3)	31	–
213	7	COc1cccc([C@H]2O[C@H](CC(=O)N3CCC(CC(=O)O)CC3)C(=O)N(CC(C)(C)COC(C)=O)c3ccc(Cl)cc32)c1OC [LAPAQUISTAT ACETATE]	73	59
